Two molecules from ChEMBL document CHEMBL1687883, “Dinoxin B, a withanolide from Datura inoxia leaves with specific cytotoxic activities” (J Nat Prod, 2011) can be followed below.

For orientation: IC50 means the concentration that inhibits the measured activity by half. Read a high IC50 as lower potency.

In one test the test system is MCF7. The test is described as follows: Cytotoxicity against human MCF7 cells after 48 hrs by CellTiterGlo luminescent assay. The format is functional, cell-based. The note with it: MCF7, 48 h. Put shortly:
(§1)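 Cells (5000-15 000 per well) were plated and left to adhere for 24 h in standard growth medium under ATCC-recommended conditions. The medium was then replaced and the compound added across varying doses, with DMSO in the final medium. Viability was read by ATP-dependent CellTiter-Glo luminescence, and IC50 values were derived from the dose series.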
In general terms: Cellular ATP, detected with luciferase, serves as a proxy for viable cell number.

For the next test, the system named is MDA-MB-468. The test is described as follows: Cytotoxicity against human MDA-MB-468 cells after 48 hrs by CellTiterGlo luminescent assay. The format is functional, cell-based. The note with it: MDA-MB-468, 48 h. Put shortly: as §1
For another test, the system named is T47D. The experiment in a line: Cytotoxicity against human T47D cells after 48 hrs by CellTiterGlo luminescent assay. The format is functional, cell-based. The procedure, abridged: as §1
A further test concerns MDA-MB-453. The test is described as follows: Cytotoxicity against human MDA-MB-453 cells after 48 hrs by CellTiterGlo luminescent assay. The format is functional, cell-based. The note with it: MDA-MB-453, 48 h. The procedure, abridged:
as §1

Another test has as its system MDA-MB-231. The experiment in a line: Cytotoxicity against human MDA-MB-231 cells after 48 hrs by CellTiterGlo luminescent assay. It counts as functional, cell-based. To be noted: MDA-MB-231, 48 h. The procedure, abridged:
as §1

Test [1] can be described thus: Cytotoxicity against human Hs 578T cells after 48 hrs by CellTiterGlo luminescent assay. The format is functional, cell-based. The procedure, abridged: as §1
For another test, the system named is COLO 205. The experiment in a line: Cytotoxicity against human COLO205 cells after 48 hrs by CellTiterGlo luminescent assay. It counts as functional, cell-based. The note with it: COLO 205, 48 h. Put shortly: as §1
For the next test, the system named is HCT-116. The test is described as follows: Cytotoxicity against human HCT116 cells after 48 hrs by CellTiterGlo luminescent assay. It counts as functional, cell-based. To be noted: HCT-116, 48 h. Put shortly:
as §1

The subject of the next test is SW48. The experiment in a line: Cytotoxicity against human SW48 cells after 48 hrs by CellTiterGlo luminescent assay. It counts as functional, cell-based. To be noted: SW48, 48 h. Put shortly: as §1
The test system of the next test is RKO. The test is described as follows: Cytotoxicity against human RKO cells after 48 hrs by CellTiterGlo luminescent assay. It counts as functional, cell-based. Put shortly: as §1
The subject of the next test is A549. The test is described as follows: Cytotoxicity against human A549 cells after 48 hrs by CellTiterGlo luminescent assay. It counts as functional, cell-based. The note with it: A549, 48 h. The procedure, abridged:
as §1

The subject of another test is A-427. The experiment in a line: Cytotoxicity against human A427 cells after 48 hrs by CellTiterGlo luminescent assay. To be noted: A-427, 48 h. It counts as functional, cell-based. Put shortly: as §1
A further test deals with HepG2. The test is described as follows: Cytotoxicity against human HepG2 cells after 48 hrs by CellTiterGlo luminescent assay. The format is functional, cell-based. The note with it: HepG2, 48 h. Put shortly:
as §1

The test system of another test is Huh-7. The experiment in a line: Cytotoxicity against human HuH7 cells after 48 hrs by CellTiterGlo luminescent assay. It counts as functional, cell-based. To be noted: Huh-7, 48 h. Put shortly: as §1
Test [2] is described as follows: Cytotoxicity against human Hep3B cells after 48 hrs by CellTiterGlo luminescent assay. It counts as functional, cell-based, Hep 3B2. Put shortly:
as §1

Test [3] in a line: Cytotoxicity against human NHF177 cells after 48 hrs by CellTiterGlo luminescent assay. The format is cell-based. To be noted: NHF177, 48 h. Put shortly:
as §1

Another test has as its system HUVEC. The experiment in a line: Cytotoxicity against human HUVEC cells after 48 hrs by CellTiterGlo luminescent assay. It counts as cell-based. The procedure, abridged: as §1
Another test concerns SK-MEL-28. The test is described as follows: Cytotoxicity against human SK-MEL-28 cells after 48 hrs by CellTiterGlo luminescent assay. The note with it: SK-MEL-28, 48 h. It counts as functional, cell-based. Put shortly: as §1
The next test has as its system SK-MEL-5. The test is described as follows: Cytotoxicity against human SK-MEL-5 cells after 48 hrs by CellTiterGlo luminescent assay. The format is functional, cell-based. To be noted: SK-MEL-5, 48 h. Put shortly: as §1
A further test deals with UACC-62. The test is described as follows: Cytotoxicity against human UACC62 cells after 48 hrs by CellTiterGlo luminescent assay. The format is functional, cell-based. The note with it: UACC-62, 48 h. The procedure, abridged:
as §1

The test system of the next test is SK-MEL-2. The experiment in a line: Cytotoxicity against human SK-MEL-2 cells after 48 hrs by CellTiterGlo luminescent assay. To be noted: SK-MEL-2, 48 h. It counts as functional, cell-based. The procedure, abridged: as §1
The test system of the next test is OVCAR-3. The experiment in a line: Cytotoxicity against human OVCAR3 cells after 48 hrs by CellTiterGlo luminescent assay. It counts as functional, cell-based. To be noted: OVCAR-3, 48 h. The procedure, abridged:
as §1

A short description of test [4]: Cytotoxicity against rat IEC-6 cells after 48 hrs by CellTiterGlo luminescent assay. It counts as cell-based. The note with it: IEC-6, 48 h. Put shortly:
as §1

In the case of `CC1=C(CO)C(=O)O[C@@H]([C@@H](CO)[C@H]2CC[C@H]3[C@@H]4CC=C5CC=CC(=O)[C@]5(C)[C@H]4C[C@@H](O)[C@]23C)C1`, the IC50 in the test on MCF7 turned out to be 870 nM; in the test with MDA-MB-468, 750 nM; in the test with T47D it was 990 nM.

On to `CC1=C(CO[C@@H]2O[C@H](CO)[C@@H](O)[C@H](O)[C@H]2O)C(=O)O[C@@H]([C@@H](CO)[C@H]2CC[C@H]3[C@@H]4CC=C5CC=CC(=O)[C@]5(C)[C@H]4C[C@@H](O)[C@]23C)C1` [DINOXIN B], for which the IC50 was 3000 nM in the test on MDA-MB-453; 1000 nM with MDA-MB-231; 610 nM in the test with MCF7; 580 nM in the test with MDA-MB-468; 440 nM in [1]; 220 nM with T47D. Besides, the IC50 with COLO 205 turned out to be 2200 nM; in the test with HCT-116, 1000 nM; in the test with SW48 it was 580 nM; with RKO, 360 nM; in the test on A549 it was 3400 nM; with A-427, 870 nM. For the same molecule, the IC50 was 1500 nM in the test with HepG2; 1500 nM in the test with Huh-7; 670 nM in [2]; 1230 nM in [3]; 740 nM in the test with HUVEC; 2300 nM in the test with SK-MEL-28. Moreover, the IC50 in the test on SK-MEL-5 was 1400 nM; in the test on UACC-62, 500 nM; with SK-MEL-2, 360 nM; in the test with OVCAR-3 it was 3200 nM; in test [4], 3300 nM.
